The source of these data is ChEMBL document CHEMBL1765015, “Discovery of a potent and efficacious peptide derivative for δ/μ opioid agonist/neurokinin 1 antagonist activity with a 2',6'-dimethyl-L-tyrosine: in vitro, in vivo, and NMR-based structural studies” (J Med Chem, 2011).

Molecules are shown by their SMILES.

Series [1] concerns the target Substance-P receptor (Cavia porcellus) (UniProt P30547). In words: Antagonist activity at NK1 receptor in guinea pig ileum assessed as inhibition of substance P-induced muscle contraction. Type of series: functional, tissue-based.
For series [2], the target named is T1, Delta-type opioid receptor (Homo sapiens, UniProt P41143). In words: Agonist activity at human opioid delta receptor expressed in mouse HN9.10 cells assessed as [35S]GTPgammaS binding. The series is classed as functional, cell-based. Summed up: (§1)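 [35S]GTPγS binding on membranes of HN9.10 cells stably expressing human DOR or rat MOR, about 1 pmol receptor/mg membrane protein. logEC50 from non-linear regression of at least two independent experiments in duplicate; EC50 is the antilog. Emax given as percent stimulation.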
T1 sequence (P41143 whole entry): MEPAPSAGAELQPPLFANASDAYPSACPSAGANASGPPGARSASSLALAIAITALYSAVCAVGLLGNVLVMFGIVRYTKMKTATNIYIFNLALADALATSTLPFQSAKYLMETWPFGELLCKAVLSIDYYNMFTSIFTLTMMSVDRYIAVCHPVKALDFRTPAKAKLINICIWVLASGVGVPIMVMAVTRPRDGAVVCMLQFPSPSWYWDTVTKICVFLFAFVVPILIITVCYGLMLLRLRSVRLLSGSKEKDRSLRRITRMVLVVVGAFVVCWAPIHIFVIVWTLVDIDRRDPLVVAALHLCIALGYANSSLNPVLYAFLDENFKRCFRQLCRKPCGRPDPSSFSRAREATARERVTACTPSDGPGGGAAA

Series [3] addresses T1, Delta-type opioid receptor. In words: Displacement of [3H]DPDPE from human delta opioid receptor expressed in mouse HN9.10 cells. Type of series: cell-based.
Series [4] concerns the target Substance-P receptor (Homo sapiens, UniProt P25103). In words: Displacement of [3H]substance P from human NK1 receptor expressed in CHO cells. Type of series: cell-based.
Another series deals with Rattus norvegicus. In words: Antinociceptive activity in Sprague-Dawley rat assessed as time required to maximum activity on reduction in infrared heat-induced paw withdrawal latency at 10 ug administered intrathecally. Type of series: functional. The essentials: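 Male Sprague-Dawley rats (200-225 g) fitted with a lumbar intrathecal catheter under ketamine/xylazine and given 5-7 days recovery. Dose of 10 μg in 5 μL i.t., followed by air bubble and saline flush. Radiant heat applied to left hind paw after 20 min acclimation, with 33.0 s cutoff. Baseline taken 30 min before dosing; […], mean ± SEM.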

For series [5], the target named is Mu-type opioid receptor (Cavia porcellus, UniProt P97266). In words: Agonist activity at mu opioid receptor in guinea pig ileum assessed as inhibition of electrically-stimulated muscle contraction. Type of series: functional, tissue-based.
Sequence of Mu-type opioid receptor (Cavia porcellus, UniProt P97266) (P97266 whole entry): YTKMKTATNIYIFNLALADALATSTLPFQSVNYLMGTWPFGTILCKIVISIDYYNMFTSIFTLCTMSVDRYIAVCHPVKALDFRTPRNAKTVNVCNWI
The target of series [6] is Delta-type opioid receptor (Mus musculus, UniProt P32300). In words: Agonist activity at delta opioid receptor in mouse vas deferens assessed as inhibition of electrically-stimulated muscle contraction. Type of series: functional, tissue-based.
Sequence of Delta-type opioid receptor (Mus musculus, UniProt P32300) (P32300 whole entry): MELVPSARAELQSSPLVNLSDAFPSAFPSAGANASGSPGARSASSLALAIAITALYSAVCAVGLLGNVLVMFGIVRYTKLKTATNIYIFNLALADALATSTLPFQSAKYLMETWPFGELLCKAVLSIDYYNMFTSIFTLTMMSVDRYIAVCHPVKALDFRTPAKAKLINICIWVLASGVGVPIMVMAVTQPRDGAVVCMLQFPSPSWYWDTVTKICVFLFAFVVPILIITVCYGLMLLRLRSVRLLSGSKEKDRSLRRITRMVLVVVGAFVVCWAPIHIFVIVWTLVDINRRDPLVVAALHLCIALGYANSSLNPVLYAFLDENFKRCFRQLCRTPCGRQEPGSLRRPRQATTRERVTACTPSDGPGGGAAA
The target of series [7] is Mu-type opioid receptor (Rattus norvegicus) (UniProt P33535). In words: Agonist activity at rat mu opioid receptor expressed in mouse HN9.10 cells assessed as [35S]GTPgammaS binding relative to control. The series is classed as functional, cell-based. Summed up:
as §1

For series [8], the target named is T1, Delta-type opioid receptor. In words: Agonist activity at human opioid delta receptor expressed in mouse HN9.10 cells assessed as [35S]GTPgammaS binding relative to control. Type of series: functional, cell-based. The essentials:
as §1

In series [9] the target is Substance-P receptor (Rattus norvegicus, UniProt P14600). In words: Displacement of [3H]substance P from rat NK1 receptor expressed in CHO cells. Type of series: cell-based.
Sequence of Substance-P receptor (Rattus norvegicus, UniProt P14600) (P14600 whole entry): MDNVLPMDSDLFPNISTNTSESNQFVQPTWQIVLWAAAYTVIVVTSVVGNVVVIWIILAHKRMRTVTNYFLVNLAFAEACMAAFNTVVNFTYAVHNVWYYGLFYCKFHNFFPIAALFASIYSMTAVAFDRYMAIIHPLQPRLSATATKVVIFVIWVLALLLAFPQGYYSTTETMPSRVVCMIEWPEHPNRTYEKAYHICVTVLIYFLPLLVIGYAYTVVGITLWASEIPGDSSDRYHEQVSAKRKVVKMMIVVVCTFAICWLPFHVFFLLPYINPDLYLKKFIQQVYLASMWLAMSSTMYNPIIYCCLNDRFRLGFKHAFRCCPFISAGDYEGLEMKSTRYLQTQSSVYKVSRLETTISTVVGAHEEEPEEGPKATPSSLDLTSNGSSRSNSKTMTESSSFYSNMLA
The target in series [10] is T2, Mu-type opioid receptor (Rattus norvegicus, UniProt P33535). In words: Agonist activity at rat mu opioid receptor expressed in mouse HN9.10 cells assessed as [35S]GTPgammaS binding. Type of series: functional, cell-based.
T2 sequence (P33535 whole entry): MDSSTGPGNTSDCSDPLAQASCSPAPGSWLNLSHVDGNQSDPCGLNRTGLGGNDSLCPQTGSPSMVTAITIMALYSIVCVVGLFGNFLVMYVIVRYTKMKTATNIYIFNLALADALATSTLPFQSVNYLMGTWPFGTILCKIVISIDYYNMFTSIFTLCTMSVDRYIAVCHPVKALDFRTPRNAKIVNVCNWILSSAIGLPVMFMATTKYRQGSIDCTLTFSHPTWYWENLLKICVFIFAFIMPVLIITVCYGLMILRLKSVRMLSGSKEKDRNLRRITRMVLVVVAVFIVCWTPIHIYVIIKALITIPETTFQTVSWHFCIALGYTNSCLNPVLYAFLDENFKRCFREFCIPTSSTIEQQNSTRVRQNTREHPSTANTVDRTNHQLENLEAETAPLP
Series [11] addresses T2, Mu-type opioid receptor. In words: Displacement of [3H]DAMGO from rat mu opioid receptor expressed in mouse HN9.10 cells. Type of series: cell-based.
A further series deals with Plasma. In words: Metabolic stability in rat plasma after up to 6 hrs. Type of series: ADME, cell-free. The essentials:
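DMSO stock diluted 1000-fold into rat plasma, giving 50 μg/mL final, and incubated at 37 °C. Aliquots taken at 1, 2, 4 and 6 h, proteins precipitated with acetonitrile, and remaining parent measured by HPLC. Three independent experiments, mean ± SD; half-life calculated.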

Sequence of Substance-P receptor (Homo sapiens, UniProt P25103) (P25103 whole entry): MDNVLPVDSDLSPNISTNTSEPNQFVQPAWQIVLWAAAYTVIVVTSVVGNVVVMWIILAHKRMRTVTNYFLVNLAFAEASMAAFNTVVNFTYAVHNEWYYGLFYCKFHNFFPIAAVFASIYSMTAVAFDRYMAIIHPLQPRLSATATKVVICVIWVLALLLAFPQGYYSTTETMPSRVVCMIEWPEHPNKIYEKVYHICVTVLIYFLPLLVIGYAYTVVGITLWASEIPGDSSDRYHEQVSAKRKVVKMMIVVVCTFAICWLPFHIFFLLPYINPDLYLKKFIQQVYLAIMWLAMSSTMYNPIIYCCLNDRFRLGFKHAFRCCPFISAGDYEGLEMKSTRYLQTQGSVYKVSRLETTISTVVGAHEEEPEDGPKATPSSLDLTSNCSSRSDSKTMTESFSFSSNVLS
Sequence of Substance-P receptor (Cavia porcellus) (P30547 whole entry): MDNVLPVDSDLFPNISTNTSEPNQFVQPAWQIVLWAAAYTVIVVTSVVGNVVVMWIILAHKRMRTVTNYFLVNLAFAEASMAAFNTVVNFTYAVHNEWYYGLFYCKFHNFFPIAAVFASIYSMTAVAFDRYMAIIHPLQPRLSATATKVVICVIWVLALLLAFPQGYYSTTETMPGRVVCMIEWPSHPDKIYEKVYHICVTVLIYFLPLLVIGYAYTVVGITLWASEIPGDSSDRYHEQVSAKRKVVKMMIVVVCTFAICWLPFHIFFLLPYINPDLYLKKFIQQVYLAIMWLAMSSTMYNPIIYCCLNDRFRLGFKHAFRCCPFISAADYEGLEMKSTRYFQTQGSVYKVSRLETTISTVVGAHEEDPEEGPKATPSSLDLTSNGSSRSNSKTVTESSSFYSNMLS
Sequence of Mu-type opioid receptor (Rattus norvegicus) (P33535 whole entry): as the sequence (P33535 whole entry) above

`CCCC[C@H](NC(=O)[C@H](Cc1ccccc1)NC(=O)CNC(=O)[C@@H](C)NC(=O)[C@@H](N)Cc1c(C)cc(O)cc1C)C(=O)N1CCC[C@H]1C(=O)N[C@@H](CC(C)C)C(=O)N[C@@H](Cc1c[nH]c2ccccc12)C(=O)NCc1cc(C(F)(F)F)cc(C(F)(F)F)c1`: the Ke in [1] is 13 nM. In addition, the EC50 in series [2] (read-out: pEC50 (converted)) is 0.126 nM. Also, the values for the IC50 (in series [3]; at Substance-P receptor [4]) were 24 nM and 0.166 nM, respectively.
Turning to `CN1CC[C@]23c4c5ccc(O)c4O[C@H]2[C@@H](O)C=C[C@H]3[C@H]1C5` [MORPHINE], the Time in the series with Rattus norvegicus was found to be 20 min.
For the compound `CCCC[C@H](NC(=O)[C@H](Cc1ccccc1)NC(=O)CNC(=O)[C@@H](C)NC(=O)[C@@H](N)Cc1c(C)cc(O)cc1C)C(=O)N1CCC[C@H]1C(=O)N[C@@H](CC(C)C)C(=O)N[C@@H](Cc1c[nH]c2ccccc12)C(=O)NCc1ccc(OC)c(OC)c1`, the IC50 at Mu-type opioid receptor [5] was 23 nM; in series [6], 8.8 nM; at Substance-P receptor [9] it was 891 nM; in series [3], 0.316 nM; on Substance-P receptor [4], 2 nM; on Mu-type opioid receptor [11], 0.631 nM. Also, the values for the Emax in series [7] and in series [8] were 48% and 42%, respectively. For the same compound, the Ke in series [1] stood at 24 nM. Moreover, the results for the EC50 (in series [2] (read-out: EC50); at Mu-type opioid receptor [10] (read-out: EC50); on Mu-type opioid receptor [10] (read-out: pEC50 (converted))) were 0.6 nM, 0.72 nM and 0.955 nM, respectively. Besides, the Ki amounted to 320 nM on Substance-P receptor [9], 0.15 nM in [3] and 0.95 nM at Substance-P receptor [4].
Turning to `CSCC[C@H](NC(=O)[C@H](Cc1ccccc1)NC(=O)CNC(=O)[C@@H](C)NC(=O)[C@@H](N)Cc1c(C)cc(O)cc1C)C(=O)N1CCC[C@H]1C(=O)N[C@@H](CC(C)C)C(=O)N[C@@H](Cc1c[nH]c2ccccc12)C(=O)NCc1cc(C(F)(F)F)cc(C(F)(F)F)c1`, the Ke in series [1] stood at 7.5 nM. The IC50 is 5.13 nM at Substance-P receptor [9], 0.38 nM in series [3], 0.0182 nM at Substance-P receptor [4] and 4.27 nM on Mu-type opioid receptor [11]. Moreover, the Stability result in the series on Plasma is recorded as “Stable”.
For `CSCC[C@H](NC(=O)[C@H](Cc1ccccc1)NC(=O)CNC(=O)[C@@H](C)NC(=O)[C@@H](N)Cc1ccc(O)cc1)C(=O)N1CCC[C@H]1C(=O)N[C@@H](CC(C)C)C(=O)N[C@@H](Cc1c[nH]c2ccccc12)C(=O)NCc1cc(C(F)(F)F)cc(C(F)(F)F)c1`, in the series with Rattus norvegicus, the Time came out at 15 min.
On to `CCCC[C@H](NC(=O)[C@H](Cc1ccccc1)NC(=O)CNC(=O)[C@@H](C)NC(=O)[C@@H](N)Cc1c(C)cc(O)cc1C)C(=O)N1CCC[C@H]1C(=O)N[C@@H](CC(C)C)C(=O)N[C@@H](Cc1c[nH]c2ccccc12)C(=O)N(C)Cc1cc(C(F)(F)F)cc(C(F)(F)F)c1`, for which the IC50 at Mu-type opioid receptor [5] is 110 nM; in series [6], 14 nM; at Substance-P receptor [9], 30.9 nM; in series [3] it was 0.977 nM; on Substance-P receptor [4], 0.468 nM; on Mu-type opioid receptor [11], 3.31 nM. For the same compound, the maximal response (Emax) in series [8] was 49%. In addition, the Ke in series [1] worked out at 6.1 nM. In addition, the EC50 in [2] (read-out: EC50) was 2.3 nM; in series [2] (read-out: pEC50 (converted)) it was 7.08 nM; at Mu-type opioid receptor [10] (read-out: EC50), 8 nM.
Turning to `CCCC[C@H](NC(=O)[C@H](Cc1ccccc1)NC(=O)CNC(=O)[C@@H](C)NC(=O)[C@@H](N)Cc1c(C)cc(O)cc1C)C(=O)N1CCC[C@H]1C(=O)N[C@@H](CC(C)C)C(=O)N[C@@H](Cc1c[nH]c2ccccc12)C(=O)NCc1cccc(C(F)(F)F)c1`, the IC50 at Mu-type opioid receptor [5] was 22 nM; in series [6] it was 8.7 nM; at Substance-P receptor [9], 389 nM; in series [3], 8.51 nM; on Substance-P receptor [4], 2.19 nM. For the same compound, the figures for the Emax in series [7] and in series [8] were 17% and 50%, respectively. Besides, the Ke in [1] was 14 nM. Further, the EC50 in [2] (read-out: EC50) is 0.2 nM; in [2] (read-out: pEC50 (converted)), 0.437 nM. Besides, the Ki came to 140 nM at Substance-P receptor [9] and 1 nM on Substance-P receptor [4].
